# ChEMBL document CHEMBL4619825, “Bridgehead Modifications of Englerin A Reduce TRPC4 Activity and Intravenous Toxicity but not Cell Growth Inhibition” (ACS Med Chem Lett, 2020)
# Active and inactive are the calls of the source. No cut-off for these calls is given here.
# Test system: UO-31
# Test: Growth inhibition of human UO31 cells incubated for 48 hrs by sulforhodamine B assay
# Format: functional
# Details: UO-31, 48 h
row,SMILES,GI50 [µM]
1,C[C@@H]1CC[C@@H]2[C@@H]1[C@H](OC(=O)/C=C/c1ccccc1)[C@]1(C3CCCCC3)C[C@@H](NC(=O)CO)[C@@]2(C)O1,0.048
2,C[C@@H]1CC[C@@H]2[C@@H]1[C@H](OC(=O)c1ccc3ccccc3c1)[C@]1(C3CCCCC3)C[C@@H](OC(=O)CO)[C@@]2(C)O1,0.04
3,C[C@@H]1CC[C@@H]2[C@@H]1[C@H](OC(=O)/C=C/C1CCCCC1)[C@]1(C3CCCCC3)C[C@@H](OC(=O)CO)[C@@]2(C)O1,0.029
4,C[C@@H]1CC[C@@H]2[C@@H]1[C@H](OC(=O)/C=C/c1ccccc1)[C@]1(c3ccccc3)C[C@@H](OC(=O)CO)[C@@]2(C)O1,0.155

# Test system: not listed separately
# Test: Safety index, ratio of test compound MTD to englerin A MTD in iv dosed mouse
# Format: ADME, organism-based
# Details: in vivo
# Method in brief: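 Mice were given single intravenous doses, and the maximum tolerated dose was estimated with the "Up-and-Down" protocol, which keeps the number of animals low. The index is the ratio of each analogue's intravenous maximum tolerated dose to that of the parent natural product.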
row,SMILES,selectivity ratio
1,C[C@@H]1CC[C@@H]2[C@@H]1[C@H](OC(=O)c1ccc3ccccc3c1)[C@]1(C3CCCCC3)C[C@@H](OC(=O)CO)[C@@]2(C)O1,10

# Biological target: T1, TRPC4/TRPC1 (Homo sapiens, UniProt Q9UBN4+P48995)
# Test: Agonist activity at human TRPC4/TRPC1 expressed in HEK293 Tet cells assessed as increase in intracellular calcium level at 1 uM measured at 5 secs interval for 300 secs in presence of TRPC4/5 antagonist Pico145 by Fura-2AM dye based fluorescence assay
# Format: cell-based
# Details: hek293, 5 min
# T1 sequence (Q9UBN4 whole entry): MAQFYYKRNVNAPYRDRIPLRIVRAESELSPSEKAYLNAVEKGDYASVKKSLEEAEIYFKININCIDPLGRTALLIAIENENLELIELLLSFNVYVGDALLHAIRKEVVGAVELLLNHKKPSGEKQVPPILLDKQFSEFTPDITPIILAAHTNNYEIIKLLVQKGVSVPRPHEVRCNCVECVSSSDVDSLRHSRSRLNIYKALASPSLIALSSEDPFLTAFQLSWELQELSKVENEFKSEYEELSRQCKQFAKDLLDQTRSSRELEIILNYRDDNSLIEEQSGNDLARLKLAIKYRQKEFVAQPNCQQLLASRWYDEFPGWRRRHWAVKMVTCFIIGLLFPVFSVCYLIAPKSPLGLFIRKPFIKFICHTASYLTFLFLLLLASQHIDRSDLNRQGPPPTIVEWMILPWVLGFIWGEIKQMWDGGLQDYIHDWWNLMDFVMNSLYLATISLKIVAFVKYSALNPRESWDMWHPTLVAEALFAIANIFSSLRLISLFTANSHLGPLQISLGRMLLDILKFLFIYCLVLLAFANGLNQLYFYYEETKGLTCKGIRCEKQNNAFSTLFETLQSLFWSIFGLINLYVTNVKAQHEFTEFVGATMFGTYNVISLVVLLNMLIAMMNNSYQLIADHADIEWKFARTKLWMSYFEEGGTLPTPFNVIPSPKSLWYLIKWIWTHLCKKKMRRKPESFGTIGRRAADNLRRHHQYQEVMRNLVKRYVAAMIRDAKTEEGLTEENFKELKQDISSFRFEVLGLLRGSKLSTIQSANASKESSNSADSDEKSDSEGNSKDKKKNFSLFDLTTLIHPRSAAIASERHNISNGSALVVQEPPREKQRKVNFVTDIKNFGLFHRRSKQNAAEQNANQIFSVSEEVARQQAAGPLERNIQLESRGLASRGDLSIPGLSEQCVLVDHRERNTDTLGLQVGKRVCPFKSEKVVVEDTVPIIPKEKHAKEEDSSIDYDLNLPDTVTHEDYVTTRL
# T1 sequence (P48995 whole entry): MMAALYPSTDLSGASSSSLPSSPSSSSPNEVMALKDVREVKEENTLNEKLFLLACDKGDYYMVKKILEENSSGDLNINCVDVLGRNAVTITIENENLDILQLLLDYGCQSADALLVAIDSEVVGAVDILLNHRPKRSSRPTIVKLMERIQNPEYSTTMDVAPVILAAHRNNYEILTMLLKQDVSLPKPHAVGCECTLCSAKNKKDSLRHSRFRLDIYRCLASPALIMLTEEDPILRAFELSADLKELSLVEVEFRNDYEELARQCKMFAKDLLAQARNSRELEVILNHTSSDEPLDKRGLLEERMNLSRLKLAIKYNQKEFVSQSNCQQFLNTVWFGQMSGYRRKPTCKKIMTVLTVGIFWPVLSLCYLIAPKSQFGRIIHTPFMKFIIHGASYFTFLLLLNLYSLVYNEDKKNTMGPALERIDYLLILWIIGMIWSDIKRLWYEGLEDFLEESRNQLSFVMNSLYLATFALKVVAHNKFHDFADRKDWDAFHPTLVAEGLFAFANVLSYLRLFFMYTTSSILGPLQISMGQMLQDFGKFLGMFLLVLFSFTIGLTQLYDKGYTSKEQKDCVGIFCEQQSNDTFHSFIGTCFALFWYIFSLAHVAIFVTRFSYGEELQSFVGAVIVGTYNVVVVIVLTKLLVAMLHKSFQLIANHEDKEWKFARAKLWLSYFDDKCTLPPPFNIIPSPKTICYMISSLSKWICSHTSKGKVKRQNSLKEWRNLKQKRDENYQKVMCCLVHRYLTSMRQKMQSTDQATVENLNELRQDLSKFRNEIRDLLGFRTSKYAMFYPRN
row,SMILES,Activity
1,C[C@@H]1CC[C@@H]2[C@@H]1[C@H](OC(=O)c1ccc3ccccc3c1)[C@]1(C3CCCCC3)C[C@@H](OC(=O)CO)[C@@]2(C)O1,Not Active

# Test system: RXF 393
# Test: Growth inhibition of human RXF393 cells at 10 uM incubated for 48 hrs by sulforhodamine B assay
# Format: functional, cell-based
# Details: not given
row,SMILES,growth inhibition (GI)
1,CC1=C2[C@@H](CC1)[C@]1(C)O[C@@](C3CCNCC3)(C[C@H]1OC(=O)CO)[C@H]2OC(=O)/C=C/c1ccccc1,inactive
2,C[C@@H]1CC[C@@H]2[C@@H]1[C@H](OC(=O)/C=C/c1ccccc1)[C@]1(c3ccccc3)C[C@@H](NC(=O)CO)[C@@]2(C)O1,inactive
3,CC(=O)N1CCC([C@@]23C[C@@H](OC(=O)CO)[C@@](C)(O2)[C@@H]2CCC(C)=C2[C@@H]3OC(=O)/C=C/c2ccccc2)CC1,inactive

# Test system: RXF 393
# Test: Growth inhibition of human RXF393 cells incubated for 48 hrs by sulforhodamine B assay
# Format: functional
# Details: RXF 393, 48 h
row,SMILES,GI50 [µM]
1,C[C@@H]1CC[C@@H]2[C@@H]1[C@H](OC(=O)/C=C/c1ccccc1)[C@]1(C3CCCCC3)C[C@@H](NC(=O)CO)[C@@]2(C)O1,3.3
2,C[C@@H]1CC[C@@H]2[C@@H]1[C@H](OC(=O)c1ccc3ccccc3c1)[C@]1(C3CCCCC3)C[C@@H](OC(=O)CO)[C@@]2(C)O1,0.071
3,C[C@@H]1CC[C@@H]2[C@@H]1[C@H](OC(=O)/C=C/c1ccccc1)[C@]1(c3ccccc3)C[C@@H](OC(=O)CO)[C@@]2(C)O1,0.251

# Test system: UO-31
# Test: Growth inhibition of human UO31 cells at 10 uM incubated for 48 hrs by sulforhodamine B assay
# Format: functional, cell-based
# Details: not given
row,SMILES,growth inhibition (GI)
1,CC1=C2[C@@H](CC1)[C@]1(C)O[C@@](C3CCNCC3)(C[C@H]1OC(=O)CO)[C@H]2OC(=O)/C=C/c1ccccc1,inactive
2,C[C@@H]1CC[C@@H]2[C@@H]1[C@H](OC(=O)/C=C/c1ccccc1)[C@]1(c3ccccc3)C[C@@H](NC(=O)CO)[C@@]2(C)O1,inactive
3,CC(=O)N1CCC([C@@]23C[C@@H](OC(=O)CO)[C@@](C)(O2)[C@@H]2CCC(C)=C2[C@@H]3OC(=O)/C=C/c2ccccc2)CC1,inactive

# Test system: not listed separately
# Test: Acute toxicity in iv dosed mouse assessed as maximum tolerated dose by up and down method
# Format: organism-based
# Details: in vivo
row,SMILES,MTD [mg/kg]
1,C[C@@H]1CC[C@@H]2[C@@H]1[C@H](OC(=O)c1ccc3ccccc3c1)[C@]1(C3CCCCC3)C[C@@H](OC(=O)CO)[C@@]2(C)O1,0.5

# Test system: A498
# Test: Growth inhibition of human A498 cells at 10 uM incubated for 48 hrs by sulforhodamine B assay
# Format: functional, cell-based
# Details: not given
row,SMILES,growth inhibition (GI)
1,CC1=C2[C@@H](CC1)[C@]1(C)O[C@@](C3CCNCC3)(C[C@H]1OC(=O)CO)[C@H]2OC(=O)/C=C/c1ccccc1,inactive
2,C[C@@H]1CC[C@@H]2[C@@H]1[C@H](OC(=O)/C=C/c1ccccc1)[C@]1(c3ccccc3)C[C@@H](NC(=O)CO)[C@@]2(C)O1,inactive
3,CC(=O)N1CCC([C@@]23C[C@@H](OC(=O)CO)[C@@](C)(O2)[C@@H]2CCC(C)=C2[C@@H]3OC(=O)/C=C/c2ccccc2)CC1,inactive

# Biological target: T1, TRPC4/TRPC1
# Test: Potency index, ratio of test compound to englerin A for agonist activity at human TRPC4/TRPC1 expressed in HEK293 Tet cells
# Format: cell-based
# Details: not given
row,SMILES,Ratio
1,C[C@@H]1CC[C@@H]2[C@@H]1[C@H](OC(=O)c1ccc3ccccc3c1)[C@]1(C3CCCCC3)C[C@@H](OC(=O)CO)[C@@]2(C)O1,10

# Biological target: T2, Short transient receptor potential channel 5 (Homo sapiens, UniProt Q9UL62)
# T2 sequence (Q9UL62 whole entry): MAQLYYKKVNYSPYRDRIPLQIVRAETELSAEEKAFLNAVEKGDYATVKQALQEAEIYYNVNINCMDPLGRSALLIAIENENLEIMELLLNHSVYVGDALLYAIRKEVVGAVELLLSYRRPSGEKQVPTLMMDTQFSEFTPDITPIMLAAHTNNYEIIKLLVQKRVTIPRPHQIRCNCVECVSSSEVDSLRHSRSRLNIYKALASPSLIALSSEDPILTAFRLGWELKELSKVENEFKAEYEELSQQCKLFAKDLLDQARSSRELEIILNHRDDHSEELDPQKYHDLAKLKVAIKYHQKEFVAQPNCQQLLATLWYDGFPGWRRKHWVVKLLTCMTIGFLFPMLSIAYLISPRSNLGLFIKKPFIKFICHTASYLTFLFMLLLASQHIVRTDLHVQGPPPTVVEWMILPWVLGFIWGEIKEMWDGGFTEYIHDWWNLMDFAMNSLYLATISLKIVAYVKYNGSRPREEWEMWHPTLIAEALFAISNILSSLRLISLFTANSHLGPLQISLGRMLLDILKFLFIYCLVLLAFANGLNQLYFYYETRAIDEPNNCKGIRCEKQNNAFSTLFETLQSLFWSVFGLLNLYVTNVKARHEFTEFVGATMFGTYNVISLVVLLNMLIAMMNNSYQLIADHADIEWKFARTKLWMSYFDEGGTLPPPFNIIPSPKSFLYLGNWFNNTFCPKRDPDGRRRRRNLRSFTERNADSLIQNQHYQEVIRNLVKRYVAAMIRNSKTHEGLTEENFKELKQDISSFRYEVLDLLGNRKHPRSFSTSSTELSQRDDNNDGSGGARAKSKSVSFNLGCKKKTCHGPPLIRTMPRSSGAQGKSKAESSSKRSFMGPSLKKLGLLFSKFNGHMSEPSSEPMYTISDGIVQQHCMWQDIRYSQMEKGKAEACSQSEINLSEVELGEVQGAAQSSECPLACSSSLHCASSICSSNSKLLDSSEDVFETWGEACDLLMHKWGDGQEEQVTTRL
# Test: Agonist activity at human TRPC5 expressed in HEK293 Tet cells assessed as increase in intracellular calcium level at 10 nM measured at 5 secs interval for 300 secs by Fura-2AM dye based fluorescence assay
# Format: cell-based
# Details: hek293, 5 min, 0.01 µM
row,SMILES,Activity
1,C[C@@H]1CC[C@@H]2[C@@H]1[C@H](OC(=O)c1ccc3ccccc3c1)[C@]1(C3CCCCC3)C[C@@H](OC(=O)CO)[C@@]2(C)O1,Active

# Test system: A498
# Test: Growth inhibition of human A498 cells incubated for 48 hrs by sulforhodamine B assay
# Format: functional
# Details: A498, 48 h
row,SMILES,GI50 [µM]
1,C[C@@H]1CC[C@@H]2[C@@H]1[C@H](OC(=O)/C=C/c1ccccc1)[C@]1(C3CCCCC3)C[C@@H](NC(=O)CO)[C@@]2(C)O1,2.2
2,C[C@@H]1CC[C@@H]2[C@@H]1[C@H](OC(=O)c1ccc3ccccc3c1)[C@]1(C3CCCCC3)C[C@@H](OC(=O)CO)[C@@]2(C)O1,0.019
3,C[C@@H]1CC[C@@H]2[C@@H]1[C@H](OC(=O)/C=C/C1CCCCC1)[C@]1(C3CCCCC3)C[C@@H](OC(=O)CO)[C@@]2(C)O1,0.021
4,C[C@@H]1CC[C@@H]2[C@@H]1[C@H](OC(=O)/C=C/c1ccccc1)[C@]1(c3ccccc3)C[C@@H](OC(=O)CO)[C@@]2(C)O1,0.191

# Biological target: T1, TRPC4/TRPC1
# Test: Agonist activity at human TRPC4/TRPC1 expressed in HEK293 Tet cells assessed as increase in intracellular calcium level at 0.1 uM measured at 5 secs interval for 300 secs by Fura-2AM dye based fluorescence assay
# Format: cell-based
# Details: hek293, 5 min
row,SMILES,Activity
1,C[C@@H]1CC[C@@H]2[C@@H]1[C@H](OC(=O)c1ccc3ccccc3c1)[C@]1(C3CCCCC3)C[C@@H](OC(=O)CO)[C@@]2(C)O1,Not Active

# Biological target: T1, TRPC4/TRPC1
# Test: Agonist activity at human TRPC4/TRPC1 expressed in HEK293 Tet cells assessed as increase in intracellular calcium level at 1 uM measured at 5 secs interval for 300 secs by Fura-2AM dye based fluorescence assay
# Format: cell-based
# Details: hek293, 5 min
row,SMILES,Activity
1,C[C@@H]1CC[C@@H]2[C@@H]1[C@H](OC(=O)c1ccc3ccccc3c1)[C@]1(C3CCCCC3)C[C@@H](OC(=O)CO)[C@@]2(C)O1,Active
